Data published in ChEMBL document CHEMBL5230174, “Synthesis and properties of the kojic acid dimer and its potential for the treatment of Alzheimer's disease” (RSC Med Chem, 2023).
Calls of active or inactive are those of the source. The calls are words filed in the database; no cut-off is given here.

Legend:
[1] = Cytotoxicity against human L02 cells assessed as reduction in cell viability incubated for 24 hrs by MTT assay; format: toxicity, cell-based
Summary of the method: (§1)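 Cells grown with 10% FBS plus penicillin/streptomycin at 37 °C, 5% CO2 (SH-SY5Y in DMEM/F12; BV-2, HT-22, H9c2 in DMEM; L02 in RPMI 1640). Seeded 1 × 10^4 per well, 24 h, then compound in medium 24 h. MTT (5 mg/mL stock) added 4 h at 37 °C; formazan dissolved in DMSO, A490 read.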

[2] = Cytotoxicity against mouse HT-22 cells assessed as reduction in cell viability incubated for 24 hrs by MTT assay; format: toxicity, cell-based; summary of the method: as §1
[3] = Cytotoxicity against rat H9c2 cells assessed as reduction in cell viability incubated for 24 hrs by MTT assay; format: toxicity, cell-based; summary of the method: as §1
[4] = Cytotoxicity against human SH-SY5Y cells assessed as reduction in cell viability incubated for 24 hrs by MTT assay; format: toxicity, cell-based; summary of the method: as §1
[5] = Antioxidant activity assessed as ABTS radical scavenging activity at 100 uM incubated for 6 mins under dark condition by UV-Vis spectrophotometry; format: functional
Summary of the method: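 Compound dilutions made in DMSO. ABTS (7 mM in water) reacted with 4.96 mM potassium persulfate, 16 h dark at room temperature; working solution adjusted to A734 0.70 ± 0.02. Working solution mixed with sample 9:1, shaken 6 min at room temperature in dark; A734 read on plate reader. Scavenging rate from absorbance; triplicate wells, three independent experiments.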

[6] = target: Amyloid-beta precursor protein (Homo sapiens) (UniProt P05067); test: Inhibition of HFIP-pretreated human amyloid beta (1 to 42) aggregation at 50 uM incubated for 24 hrs under dark condition by Thioflavin T dye based fluorometric analysis
Summary of the method: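 HFIP-pretreated human Aβ1–42 dissolved at 1000 μM in 1% NH4OH, sonicated 1 h cold, stored −20 °C, diluted in PBS pH 7.4. Aβ (25 μM final) incubated with compound (50 μM final) or PBS 24 h at 37 °C in dark. Aliquot mixed with 5 μM ThT in Gly-NaOH pH 8.5, shaken 5 min; fluorescence ex 450/em 490 nm. Inhibition = 1 − Fs/F0, background ThT subtracted; three independent experiments.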

[7] = Antioxidant activity assessed as DPPH radical scavenging activity at 100 uM incubated for 30 mins under dark condition by UV-Vis spectrophotometry; format: functional
Summary of the method: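 Compound dilutions made in DMSO. 100 μM DPPH in ethanol mixed 9:1 with sample, shaken 30 min in dark at room temperature; absorbance read at 517 nm on plate reader. Scavenging rate calculated from absorbance; triplicate wells, three parallel measurements, three independent experiments.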

[8] = Cytotoxicity against mouse BV-2 cells assessed as reduction in cell viability incubated for 24 hrs by MTT assay; format: toxicity, cell-based; summary of the method: as §1
[9] = Antioxidant activity assessed as ABTS radical scavenging activity at 50 uM incubated for 6 mins under dark condition by UV-Vis spectrophotometry; format: functional
Summary of the method: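 ABTS radical cation is generated from 7 mM ABTS and 4.96 mM potassium persulfate, kept dark at room temperature for 16 h, and diluted to A734 0.70 ± 0.02. Samples are serially diluted in DMSO and mixed with working solution, then shaken 6 min at room temperature in the dark before reading A734. Scavenging rate (%) comes from triplicate wells; VC and KA are controls.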

[10] = Metal chelating activity assessed as compound-Mg2+ complex formation by measuring optical responses at 100 uM in presence of MgSO4 by UV-Vis spectroscopy
Summary of the method: (§2)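 Compound held at 100 μM in HEPES buffer (pH 7.4). The metal salt (CuSO4, ZnCl2, FeCl2, FeCl3·7H2O, AlCl3, Mn(CH3COO)2, MgSO4, NaCl, KCl or CaCl2) was added at one equivalent, and the UV-vis absorption spectrum was recorded from 200 to 800 nm.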

[11] = Metal chelating activity assessed as compound-Ca2+ complex formation by measuring optical responses at 100 uM in presence of CaCl2 by UV-Vis spectroscopy; summary of the method: as §2
BV-2 [12] = test: Antioxidant activity in mouse BV-2 cells assessed as reduction in H2O2-induced ROS burst by measuring increase in SOD activity at 125 to 500 uM treated with compound prior to H2O2 challenge; format: functional, cell-based; settings: dose 125-500 µM
[13] = Metal chelating activity assessed as compound-Cu2+ complex formation at stoichiometric ratio of 1:1 at 100 uM in presence of CuSO4 by UV-Vis spectroscopy
Summary of the method: (§3)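 Compound held at 100 μM in HEPES buffer (pH 7.4) and titrated with Cu2+ at 12.5–200 μM (nine levels). UV-vis spectra were followed at 370 and 475 nm. Stoichiometry was taken from a plot of absorbance at 475 nm against the Cu2+:compound ratio.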

[14] = Metal chelating activity assessed as compound-Fe2+ complex formation by measuring optical responses at 100 uM in presence of FeCl2 by UV-Vis spectroscopy; summary of the method: as §2
[15] = Induction of intracellular ROS accumulation in mouse BV-2 cells at 500 uM treated for 24 hrs by DCFH-DA staining based flow cytometry (reference value: 7.15%); format: toxicity, cell-based; settings: bv-2, 24 h
[16] = Metal chelating activity assessed as compound-Cu2+ complex formation by measuring decrease in absorption band intensity at 370 nm at 100 uM in presence of CuSO4 by UV-Vis spectroscopy; summary of the method: as §3
[17] = Metal chelating activity assessed as compound-K+ complex formation by measuring optical responses at 100 uM in presence of KCl by UV-Vis spectroscopy; summary of the method: as §2
[18] = Metal chelating activity assessed as compound-Na+ complex formation by measuring optical responses at 100 uM in presence of NaCl by UV-Vis spectroscopy; summary of the method: as §2
[19] = Antioxidant activity assessed as DPPH radical scavenging activity at 100 uM incubated for 30 mins under dark condition by UV-Vis spectrophotometry relative to kojic acid; format: functional
Summary of the method: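 Samples serially diluted in DMSO, tested at 400–6.25 μM. Mixed with 100 μM DPPH in ethanol at 9:1 reagent:sample and shaken 30 min in the dark at room temperature. Absorbance read at 517 nm. Scavenging rate (%) is the mean of three independent experiments, each run in triplicate wells.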

H9c2 [20] = test: Antioxidant activity in rat H9c2 cells assessed as reduction in H2O2-induced intracellular ROS accumulation at 125 to 500 uM pretreated for 24 hrs followed by H2O2 challenge for 4 hrs by DCFH-DA staining based inverted fluorescence microscopy; format: functional, cell-based; settings: dose 125-500 µM, time 28.0 hrs
[21] = Metal chelating activity assessed as compound-Zn2+ complex formation by measuring optical responses at 100 uM in presence of ZnCl2 by UV-Vis spectroscopy; summary of the method: as §2
H9c2 [22] = test: Antioxidant activity in rat H9c2 cells assessed as reduction in H2O2-induced intracellular ROS accumulation at 125 to 500 uM pretreated for 24 hrs followed by H2O2 challenge for 4 hrs by DCFH-DA staining based flow cytometry; format: functional, cell-based; settings: dose 125-500 µM, time 28.0 hrs
[23] = Metal chelating activity assessed as compound-Cu2+ complex formation by measuring increase in absorption band intensity at 475 nm at 100 uM in presence of CuSO4 by UV-Vis spectroscopy; summary of the method: as §3
BV-2 [24] = test: Antioxidant activity in mouse BV-2 cells assessed as reduction in H2O2-induced intracellular ROS accumulation by measuring intracellular ROS level at 500 uM pretreated for 24 hrs followed by H2O2 challenge for 12 hrs by DCFH-DA staining based flow cytometry (reference value: 40.7%); format: functional; parameters: scale not given: the % may be the effect or the level left; settings: time 36 hrs
BV-2 [25] = test: Antioxidant activity in mouse BV-2 cells assessed as reduction in H2O2-induced intracellular ROS accumulation by measuring intracellular ROS level at 250 uM pretreated for 24 hrs followed by H2O2 challenge for 12 hrs by DCFH-DA staining based flow cytometry (reference value: 40.7%); format: functional; parameters: scale not given: the % may be the effect or the level left; settings: time 36 hrs
BV-2 [26] = test: Antioxidant activity in mouse BV-2 cells assessed as reduction in H2O2-induced intracellular ROS accumulation at 125 to 500 uM pretreated for 24 hrs followed by H2O2 challenge for 12 hrs by DCFH-DA staining based inverted fluorescence microscopy; format: functional, cell-based; settings: dose 125-500 µM, time 36.0 hrs
Summary of the method: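 BV-2 cells (2 × 10^5/well) are pretreated with compound for 24 h, then given 1000 μM H2O2 for 12 h. They are loaded with 10 μM DCFH-DA in serum-free medium for 30 min at 37 °C and washed three times with PBS.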

SH-SY5Y = test: Neuroprotective activity against H2O2-induced oxidative damage in human SH-SY5Y cells assessed as increase in cell viability at 500 uM pretreated for 24 hrs followed by H2O2 challenge for 2 hrs by MTT assay; format: functional, cell-based; settings: time 26.0 hrs
Summary of the method: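 SH-SY5Y cells are seeded at 1 × 10^4/well in DMEM/F12 with 10% FBS and grown 24 h. They are pretreated with compound for 24 h, then given 200 μM H2O2 for 2 h. MTT (5 mg/mL stock) is added for 4 h, formazan dissolved in DMSO, and A490 read. Viability is given as % of untreated control, mean ± SEM (n = 3).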

[27] = Antioxidant activity assessed as ABTS radical scavenging activity at 100 uM incubated for 6 mins under dark condition by UV-Vis spectrophotometry relative to kojic acid; format: functional
Summary of the method: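 Samples serially diluted in DMSO, tested at 400–6.25 μM. ABTS (7 mM, water) reacted with 4.96 mM potassium persulfate for 16 h in the dark at room temperature, then diluted to A734 of 0.70 ± 0.02. Working solution mixed 9:1 with sample and shaken 6 min in the dark at room temperature. Absorbance read at 734 nm; scavenging rate (%) is the mean of three independent experiments.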

[28] = Metal chelating activity assessed as compound-Al3+ complex formation by measuring optical responses at 100 uM in presence of AlCl3 by UV-Vis spectroscopy; summary of the method: as §2
[29] = Metal chelating activity assessed as compound-Cu2+ complex formation by measuring optical responses at 100 uM in presence of CuSO4 by UV-Vis spectroscopy; summary of the method: as §2
[30] = Metal chelating activity assessed as compound-Fe3+ complex formation by measuring optical responses at 100 uM in presence of FeCl3 by UV-Vis spectroscopy; summary of the method: as §2
H9c2 [31] = test: Antioxidant activity in rat H9c2 cells assessed as reduction in H2O2-induced ROS burst by measuring increase in SOD activity at 125 to 500 uM treated with compound prior to H2O2 challenge; format: functional, cell-based; settings: dose 125-500 µM
[32] = Metal chelating activity assessed as compound-Mn2+ complex formation by measuring optical responses at 100 uM in presence of Mn(CH3COO)2 by UV-Vis spectroscopy; summary of the method: as §2
[33] = Metal chelating activity assessed as compound-Fe2+ complex formation at stoichiometric ratio of 1:1 at 100 uM in presence of FeCl2 by UV-Vis spectroscopy
H9c2 [34] = test: Neuroprotective activity against H2O2-induced oxidative damage in rat H9c2 cells assessed as increase in cell viability at 125 to 500 uM pretreated for 24 hrs followed by H2O2 challenge for 2 hrs by MTT assay; format: functional, cell-based; settings: dose 125-500 µM, time 26.0 hrs
BV-2 [35] = test: Antioxidant activity in mouse BV-2 cells assessed as reduction in H2O2-induced intracellular ROS accumulation by measuring intracellular ROS level at 125 uM pretreated for 24 hrs followed by H2O2 challenge for 12 hrs by DCFH-DA staining based flow cytometry (reference value: 40.7%); format: functional; parameters: scale not given: the % may be the effect or the level left; settings: time 36 hrs

Sequence of Amyloid-beta precursor protein (Homo sapiens) (P05067 whole entry): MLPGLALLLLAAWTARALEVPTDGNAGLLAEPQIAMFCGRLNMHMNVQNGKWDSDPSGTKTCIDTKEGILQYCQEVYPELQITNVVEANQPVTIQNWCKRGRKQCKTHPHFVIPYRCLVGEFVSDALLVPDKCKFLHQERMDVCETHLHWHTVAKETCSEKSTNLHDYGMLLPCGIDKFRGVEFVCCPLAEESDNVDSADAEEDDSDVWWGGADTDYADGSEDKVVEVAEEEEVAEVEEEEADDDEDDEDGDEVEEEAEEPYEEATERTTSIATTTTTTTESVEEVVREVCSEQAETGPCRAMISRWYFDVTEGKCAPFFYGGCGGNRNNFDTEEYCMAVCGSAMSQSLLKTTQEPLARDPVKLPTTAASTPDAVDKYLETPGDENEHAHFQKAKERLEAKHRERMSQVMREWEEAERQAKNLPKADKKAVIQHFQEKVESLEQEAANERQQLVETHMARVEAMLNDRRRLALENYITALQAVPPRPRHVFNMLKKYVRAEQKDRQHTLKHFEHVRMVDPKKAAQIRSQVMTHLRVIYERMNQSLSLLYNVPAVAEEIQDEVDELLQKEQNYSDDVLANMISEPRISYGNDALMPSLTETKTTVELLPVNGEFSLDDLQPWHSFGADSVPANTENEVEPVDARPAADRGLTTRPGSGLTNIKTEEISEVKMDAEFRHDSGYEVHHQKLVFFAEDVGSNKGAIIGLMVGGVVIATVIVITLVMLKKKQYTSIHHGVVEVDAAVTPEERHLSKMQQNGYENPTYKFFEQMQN

SMILES: O=c1cc(CO)occ1O [KOJIC ACID]
- IC50 at 24 h [1]: > 500 µM
- IC50 at 24 h [2]: > 500 µM
- IC50 at 24 h [3]: > 500 µM
- IC50 at 24 h [4]: > 500 µM
- Activity [5]: 46.8%
- inhibition [6]: 14.6%
- Activity [7]: 17.8%
- IC50 at 24 h [8]: > 500 µM

SMILES: O=C1O[C@H]([C@@H](O)CO)C(O)=C1O
- Activity [9]: 39.7%

SMILES: O=c1cc(CO)oc(-c2oc(CO)cc(=O)c2O)c1O
- IC50 at 24 h [1]: > 500 µM
- Activity [10]: inactive
- Activity [9]: 56%
- Activity [11]: inactive
- Activity (BV-2 [12]): Dose-Dependent Effect
- Activity [13]: Active
- Activity [14]: Active
- IC50 at 24 h [2]: > 500 µM
- Activity [15]: 14%
- Activity [16]: Active
- Activity [17]: inactive
- Activity [18]: inactive
- fold change (FC) [19]: 2
- Activity (H9c2 [20]): Active
- Activity [21]: Active
- Activity (H9c2 [22]): Active
- IC50 at 24 h [3]: > 500 µM
- Activity [23]: Active
- Activity (BV-2 [24]): 21.6%
- Activity (BV-2 [25]): 24.8%
- Activity (BV-2 [26]): Active
- Activity (SH-SY5Y): Active
- fold change (FC) [27]: 2
- Activity [28]: Active
- Activity [29]: Active
- IC50 at 24 h [4]: > 500 µM
- Activity [5]: 79.4%
- inhibition [6]: 17%
- Activity [30]: Active
- Activity [7]: 50.3%
- Activity (H9c2 [31]): Active
- Activity [32]: inactive
- Activity [33]: Active
- Activity (H9c2 [34]): Active
- Activity (BV-2 [35]): 29.4%
- IC50 at 24 h [8]: > 500 µM
